High-throughput results (PubChem BioAssay)
GSTO1 inh – counter-screen for RBBP9 inhibitors: inhibitors of human GSTO1. hit rate 1.1% among 300,000. inhibition, % at 5.96 µM. AID 1974. P78417. recombinant GSTO1, activity-based probe fluorescence polarization;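 active = inhibition above the campaign mean inhibition plus 3 SD, cut at about 35% in these data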;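 also: 0% = GSTO1-1 with DMSO and 100% = wells lacking GSTO1-1 enzyme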
Target sequence (P78417 whole entry, looked up): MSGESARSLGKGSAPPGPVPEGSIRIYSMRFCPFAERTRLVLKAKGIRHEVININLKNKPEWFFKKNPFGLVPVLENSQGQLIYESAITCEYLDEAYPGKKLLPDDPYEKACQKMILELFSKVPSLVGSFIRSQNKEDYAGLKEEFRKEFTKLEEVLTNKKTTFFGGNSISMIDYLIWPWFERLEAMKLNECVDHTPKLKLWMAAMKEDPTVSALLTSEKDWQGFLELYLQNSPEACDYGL
PAD4 inh – PAD4 (human) enzyme inhibition; AID 485272; Q9UM07; inhibition, % at 6.36 µM; recombinant PAD4, RCA probe fluorescence polarization; hit rate 0.41% among 330,000;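 active = percent inhibition above a cutoff equal to the mean of all tested compounds plus 3 SD, cut at about 15% in these data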;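 also: 0% = PAD4 with RCA probe and DMSO and 100% = probe without PAD4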
Fam108B inh – counter-screen for RBBP9 inhibitors: inhibitors of mouse Fam108B. recombinant Fam108B, FP-Rh probe fluorescence polarization. inhibition, % at 9.51 µM. hit rate 0.33% among 300,000;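 active = inhibition above the screen mean inhibition plus 3 SD, computed separately per campaign, cut at about 18% in these data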;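 also: inhibitors lower polarization as less probe binds the enzyme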
PME-1 inh – blocks human protein phosphatase methylesterase 1; recombinant PME-1, FP-Rh probe fluorescence polarization; hit rate 0.53% among 320,000; AID 2130; inhibition, % at 5.9 µM;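 active = inhibition above the campaign mean of all compounds plus 3 SD, cut at about 26% in these data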;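 also: competitive labeling of PME-1 active site by serine hydrolase directed probe; 0% = PME-1 with DMSO and 100% = wells lacking PME-1 enzyme; inhibitors block probe labeling so polarization falls and inhibition rises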
Target sequence (Q9Y570 whole entry, looked up): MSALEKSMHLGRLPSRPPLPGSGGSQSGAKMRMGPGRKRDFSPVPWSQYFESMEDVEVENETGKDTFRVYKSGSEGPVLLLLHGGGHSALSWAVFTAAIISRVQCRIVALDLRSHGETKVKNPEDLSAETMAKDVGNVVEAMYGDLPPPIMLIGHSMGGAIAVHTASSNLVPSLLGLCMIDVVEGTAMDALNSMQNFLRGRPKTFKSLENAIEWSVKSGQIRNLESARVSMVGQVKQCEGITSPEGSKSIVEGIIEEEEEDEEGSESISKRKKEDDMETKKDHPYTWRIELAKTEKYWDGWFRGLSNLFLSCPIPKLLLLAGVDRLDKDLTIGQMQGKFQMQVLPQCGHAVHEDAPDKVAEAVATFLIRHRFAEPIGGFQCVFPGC
RBBP9 inh – human RBBP9 hydrolase inhibition; AID 1515; recombinant RBBP9, FP-Rh probe fluorescence polarization; inhibition, % at 7.94 µM; hit rate 0.2% among 220,000;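 active = inhibition above the campaign mean of all tested compounds plus 3 SD, cut at about 14% in these data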;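 also: plate controls were DMSO wells with RBBP9 for no effect and wells lacking RBBP9 protein for full effect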
Target sequence (O75884 whole entry, looked up): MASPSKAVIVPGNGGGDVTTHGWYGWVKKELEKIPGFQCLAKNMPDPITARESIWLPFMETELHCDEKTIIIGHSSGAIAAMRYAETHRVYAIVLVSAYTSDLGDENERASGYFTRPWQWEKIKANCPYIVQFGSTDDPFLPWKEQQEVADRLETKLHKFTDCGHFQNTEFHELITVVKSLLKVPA
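Test system: recombinant human RBBP9; Timing: 30 min then 45 min, 25 °C; Detection: fluorescence polarization; Control set: RBBP9 with DMSO as uninhibited control, no-protein wells as full inhibition; Compound dosing: one concentration, 7.94 µM nominal, 0.794% DMSO; Probe or stimulus: FP-Rh activity-based probe, 375 nM before mixing.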
PRMT1 inh – blocks human protein arginine methyltransferase 1 | Q99873 | recombinant PRMT1, activity-based probe fluorescence polarization | inhibition, % at 2.79 µM | hit rate 1.3% among 370,000;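 active = inhibition above about 21% made by adding two undisclosed values, limit read from the data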
GSTO1 inh conf – confirmation of human GSTO1 inhibitors | recombinant GSTO1, probe fluorescence polarization | hit rate 54% among 2,400 | inhibition, % at 5.96 µM | shares compounds with GSTO1 inh;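 active = inhibition above the primary screen's cutoff, its mean inhibition plus 3 SD, cut at about 35% in these data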;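 also: loss of polarization as inhibitors block binding of rhodamine sulfonate ester activity probe; 0% = GSTO1 with DMSO and 100% = wells lacking GSTO1 enzyme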
GSTO1 recomb ABPP – blocks recombinant human glutathione S-transferase omega 1; shares compounds with GSTO1 inh; inhibition, % at 1 µM; hit rate 30% among 130; recombinant GSTO1, gel ABPP SE-Rh probe fluorescence;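 active = inhibition of the enzyme GSTO1 above about 75%, limit read from the data; inactive = inhibition below that limit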
* = called active by the depositor; / = no result shown. The list is not random: actives were taken first. Their share in the collection is about 2.3%.

SMILES | GSTO1 inh | PAD4 inh | Fam108B inh | PME-1 inh | RBBP9 inh | PRMT1 inh | GSTO1 inh conf | others
Cc1cccc(CCNS(=O)(=O)c2ccc3c(c2)oc(=O)n3C)c1 | 55.4* | 9.5 | -3.6 | 2.6 | 6.0 | -0.8 | 57.6*
Cc1cccc(N(Cc2cc(=O)[nH]c3ccccc23)C(=O)CCl)c1 | 89.9* | 13.8 | -7.4 | -3.7 | / | 13.7 | 90.8* | GSTO1 recomb ABPP=76.0*
C=CCn1c(N)c(C(=O)NCC2CCCO2)c2nc3ccccc3nc21 (centres undefined) | 79.9* | 12.4 | -0.3 | 9.2 | -8.6 | -2.3 | 4.9
CCOC(=O)c1ccc(NC(=O)CC2C(=O)N(c3ccccc3)C(=O)N2CCCOC)cc1 (centres undefined) | 0.9 | 0.0 | -4.1 | -3.5 | -3.0 | -2.6 | /
O=C(NCCCn1ccnc1)c1nc(Cn2cc([N+](=O)[O-])cn2)no1 | -4.7 | 0.3 | 3.1 | -0.2 | / | -3.6 | /
Cn1c(=O)oc2cc(S(=O)(=O)NC3CCCCCCC3)ccc21 | 42.8* | 5.0 | -3.3 | -1.1 | -6.0 | -1.3 | 39.5*
NC(=O)c1sc2nc(-c3cccnc3)ccc2c1N | -2.4 | 3.4 | -1.8 | 5.4 | -14.2 | 7.7 | /
CN(O)/C=c1/ccc2c(n1)C(=O)C=CC=2 | 63.7* | -9.0 | 1.2 | 2.2 | 4.5 | 0.9 | 21.4
COCCn1cnnc1SCC(=O)Nc1sc2c(c1C#N)CCC2 | / | -1.4 | / | 2.9 | / | -3.8 | /
CCC(=O)c1ccc(-c2ccccc2)cc1 | 2.6 | 0.6 | 8.5 | 1.4 | -8.7 | -1.1 | /
CCN(C(=O)Cn1cc(C(=O)C(=O)N2CCOCC2)c2ccccc21)c1ccccc1 | 67.1* | 4.2 | 2.6 | 6.7 | / | 0.5 | 2.0
CCOC(=O)C1CCN(C(=O)COc2ccc(S(=O)(=O)NC(C)C)cc2Cl)CC1 | 0.9 | -3.2 | -0.1 | -0.5 | -0.9 | 2.9 | /
CC(C)CNC(=O)NC1(C(F)(F)F)Oc2ccccc2O1 | 50.6* | -1.6 | 1.5 | 1.2 | 3.8 | 1.8 | 6.8
COc1cccc2c(=O)c3cccc(N)c3[nH]c12 | 66.7* | -6.2 | 12.4 | 13.0 | 2.3 | 17.1 | 13.6
O=C1NC(CCc2ccccc2)C(=O)N1Cc1cccc2ccccc12 (centres undefined) | -2.9 | -6.2 | -0.3 | 5.0 | -1.7 | -1.0 | /
COc1ccc(C2C(O)C(c3c[nH]c4ccccc34)=NN2C(=O)CCl)cc1 (centres undefined) | 87.6* | 8.3 | 3.0 | 5.0 | / | 3.8 | 93.3*
O=C(c1ccccc1)c1nn(-c2ccc(Cl)cc2)c(=O)cc1C(F)(F)F | 76.1* | 2.1 | 5.5 | -0.2 | -0.8 | -1.1 | 78.5*
CC1(C)CC(=O)C(CCCN2C(=O)c3ccccc3C2=O)C(=O)C1 | 0.4 | -1.2 | -1.0 | 0.5 | -10.4 | -2.7 | /
COc1ccccc1NS(=O)(=O)c1cccc(C(=O)NNC(=O)c2ccc(NC(C)=O)cc2)c1 | / | 1.5 | / | 1.9 | / | 0.8 | /
COc1cccc(NC(=O)NC2(C(F)(F)F)Oc3ccccc3O2)c1 | 41.2* | 3.0 | -5.7 | 4.8 | 0.5 | 0.4 | 3.4
Cc1cc[n+](-c2nc3ccccc3nc2C(=C=[N-])C#N)cc1 | 47.4* | -26.6 | 10.4 | 11.6 | -4.5 | 3.4 | 34.8
COc1cc2c(cc1NC(=O)CCC(=O)O)oc1ccccc12 | 15.0 | -16.3 | -0.9 | -4.6 | / | -0.3 | /
O=[N+]([O-])c1ccc(NN=Cc2cccc([N+](=O)[O-])c2)cc1 | / | / | / | / | / | 2.5 | /
COc1ccc(OC)c2sc(N3CCN(C(=O)c4ccc([N+](=O)[O-])s4)CC3)nc12 | 54.0* | -2.6 | -0.1 | 6.4 | / | 1.3 | 10.2
COc1ccccc1C(=O)Nc1nc(-c2cccs2)c(NC(C)=O)s1 | 38.7* | 1.4 | -1.5 | 2.2 | -12.5 | 3.0 | 8.4
SMILES | GSTO1 inh | PAD4 inh | Fam108B inh | PME-1 inh | RBBP9 inh | PRMT1 inh | GSTO1 inh conf | others
COc1ccc(C(=O)NC(C)c2nnc(SCC(=O)Nc3nc(C)cs3)n2C)cc1 (centres undefined) | -1.4 | 2.7 | -1.6 | -3.0 | 12.5 | 7.9 | /
CCCCCCCCCCCC1=C(O)C(=O)C=C(O)C1=O | 79.4* | -2.4 | 14.9 | 20.1 | / | / | 65.8*
COc1ccc(CC(=O)NNS(=O)(=O)c2ccc3ccccc3c2)cc1OC | 5.0 | -4.9 | 5.4 | -6.8 | -10.4 | -2.2 | /
O=C1CC(O)(C(F)F)Oc2ccc3ccccc3c21 (centres undefined) | 51.0* | -0.4 | 4.8 | -4.5 | -3.2 | -0.5 | 44.0*
COc1ccc(N(C(=O)CCl)C(C(=O)NCCc2ccccc2)c2cccs2)cc1 (centres undefined) | 93.3* | 14.4 | -4.2 | -14.7 | -18.6 | -0.3 | 97.6* | GSTO1 recomb ABPP=94.0*
CNC(=O)N(O)C1N(/N=C/c2ccc(SC)cc2)C(=S)SC1(C)C (centres undefined) | 1.5 | 1.9 | -3.4 | -0.7 | / | -1.1 | /
CSc1ccccc1NC(=O)COC(=O)c1ccccc1Cc1ccccc1 | 68.8* | -0.9 | 1.6 | -2.5 | -8.0 | -1.7 | 3.8
CC(C)CC(=O)Nc1cccc(C(=O)Nc2ccccc2C(=O)O)c1 | -11.6 | -1.5 | -2.3 | -4.4 | 2.8 | -1.0 | /
COc1nc(Nc2cccc(C(F)(F)F)c2)nc(OC)n1 | 0.2 | -3.7 | -10.7 | -7.4 | -1.3 | 3.1 | /
COC(=O)c1cccc2c1NC(=O)C2=O | 50.5* | 2.5 | 1.2 | -8.0 | 0.2 | -1.7 | 1.2
Cc1cc(NC(=O)C(C)SCC(=O)OCC(=O)N(C)c2ccccc2)no1 (centres undefined) | 7.5 | 5.6 | -2.0 | 5.3 | / | 0.5 | /
CSc1ccccc1C(=O)C1CCCN(Cc2c(C)n(C)n(-c3ccccc3)c2=O)C1 (centres undefined) | 6.6 | -5.0 | 0.9 | -3.7 | -1.7 | -0.3 | /
N#CCOc1nc(N2CCOCC2)nc(N2CCOCC2)n1 | -1.2 | -1.0 | -1.4 | -10.3 | -7.5 | -0.4 | /
Oc1c(CN2CCN(c3ccccc3)CC2)cc(Br)c2cccnc12 | 37.8* | -4.5 | 7.1 | -5.3 | 0.4 | 0.0 | 4.3
COc1cccc2c(=O)c3c([nH]c12)OC(C)(C)C3 | 1.8 | 4.2 | 2.8 | -2.9 | / | -2.5 | /
CC(C)[C@H](NC(=O)c1ccccc1)C(=O)OCC(=O)Nc1ccc(Cl)cc1C(F)(F)F | 2.1 | -1.8 | 2.3 | 3.2 | -1.0 | -2.2 | /
CCN(CC)c1ccc(N=C2C(=O)Nc3ccccc32)cc1 | 85.0* | 13.2 | -0.6 | -5.9 | / | 30.1* | 4.5
O=C(O)c1cccc(NC2=C(N3CCOCC3)C(=O)c3ccccc3C2=O)c1 | 46.7* | 10.2 | 2.2 | -6.0 | 8.4 | -0.7 | 16.6
Cc1nn(Cc2ccc(Cl)cc2Cl)c(C)c1NC(=O)CCl | 96.5* | -4.2 | -3.4 | 1.7 | -1.8 | 1.8 | 97.1*
C[C@H](N)c1nnc(SCC(=O)N(C)C)o1 | -6.2 | -3.4 | -0.2 | 0.9 | -7.5 | -2.9 | /
C=C(C)CNC(=S)N/N=C(\C)c1ccc(OC)cc1 | -1.9 | 0.8 | -2.0 | -1.5 | 1.7 | -1.8 | /
CN(c1cccc(NC(=O)Nc2cccc(Cl)c2)c1)S(C)(=O)=O | -33.5 | -8.4 | -3.0 | -17.8 | -12.8 | -1.1 | /
